Laboratory results taken from ChEMBL document CHEMBL4266041, “Hydroxybiphenylamide GroEL/ES Inhibitors Are Potent Antibacterials against Planktonic and Biofilm Forms of Staphylococcus aureus” (J Med Chem, 2018).

Columns and labels:
E. coli GroEL/ES [1] = biological target: T1, E. coli GroEL/ES (Escherichia coli, UniProt P0A6F5); test: Inhibition of Escherichia coli GroEL expressed in Escherichia coli DH5alpha/Escherichia coli GroES expressed in Escherichia coli BL21 (DE3) assessed as reduction in GroEL/GroES-mediated denatured MDH refolding after 20 to 40 mins by spectrometric analysis
T1 sequence (P0A6F5 whole entry, looked up): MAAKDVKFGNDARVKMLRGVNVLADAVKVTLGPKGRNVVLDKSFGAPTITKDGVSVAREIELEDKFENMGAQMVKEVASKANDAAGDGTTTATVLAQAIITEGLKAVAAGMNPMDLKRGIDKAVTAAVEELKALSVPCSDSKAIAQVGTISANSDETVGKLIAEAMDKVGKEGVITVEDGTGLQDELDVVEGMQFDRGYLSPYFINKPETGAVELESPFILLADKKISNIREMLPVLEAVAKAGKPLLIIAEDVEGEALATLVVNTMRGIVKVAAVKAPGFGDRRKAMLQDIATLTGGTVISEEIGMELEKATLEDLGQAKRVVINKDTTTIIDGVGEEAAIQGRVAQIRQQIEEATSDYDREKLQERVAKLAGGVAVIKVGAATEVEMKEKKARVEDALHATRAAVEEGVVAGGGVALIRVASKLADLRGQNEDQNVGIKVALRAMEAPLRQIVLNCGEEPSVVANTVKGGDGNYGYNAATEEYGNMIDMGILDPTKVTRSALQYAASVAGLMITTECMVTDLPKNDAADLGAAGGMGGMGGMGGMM
Outline: (§1)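 Uses E. coli GroEL/ES with a denatured MDH or rhodanese reporter. GroEL first forms a binary complex with the denatured reporter. Refolding is started by adding ATP and GroES, then reporter enzyme activity is read. DMSO is the negative control. IC50 values from replicate curves are log-averaged after ROUT outlier screening.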

E. coli GroEL/ES [2] = biological target: T1, E. coli GroEL/ES; test: Inhibition of Escherichia coli GroEL expressed in Escherichia coli DH5alpha/Escherichia coli GroES expressed in Escherichia coli BL21 (DE3) assessed as reduction in GroEL/GroES-mediated denatured rhodanese refolding after 45 mins by spectrometric analysis; outline: as §1
Staphylococcus aureus [3] = test: Antibacterial activity against Staphylococcus aureus ATCC 25923 after 6 to 8 hrs by bacterial proliferation assay; assay type: functional, organism-based
[4] = biological target: T2, Thiosulfate sulfurtransferase (Homo sapiens, UniProt Q16762); test: Inhibition of refolded rhodanese (unknown origin) preincubated with Escherichia coli GroEL/GroES for 60 mins in absence of compound followed by compound addition by spectrometric analysis
T2 sequence (Q16762 whole entry): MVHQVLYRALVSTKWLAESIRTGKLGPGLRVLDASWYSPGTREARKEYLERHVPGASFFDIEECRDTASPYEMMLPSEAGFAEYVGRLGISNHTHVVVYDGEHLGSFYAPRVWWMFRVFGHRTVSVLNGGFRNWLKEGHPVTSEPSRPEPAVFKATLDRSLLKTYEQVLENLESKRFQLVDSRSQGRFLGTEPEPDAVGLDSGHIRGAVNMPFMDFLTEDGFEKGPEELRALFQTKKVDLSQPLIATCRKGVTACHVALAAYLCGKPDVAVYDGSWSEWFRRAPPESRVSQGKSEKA

[5] = Inhibition of refolded MDH (unknown origin) preincubated with Escherichia coli GroEL/GroES for 45 mins in absence of compound followed by compound addition and measured for 20 to 35 mins by spectrometric analysis
Enterococcus faecium = test: Antibacterial activity against Enterococcus faecium ATCC 19434 after 24 hrs by bacterial proliferation assay; assay type: functional, organism-based; conditions: ATCC 19434, 24 h
Staphylococcus aureus [6] = test: Antibacterial activity against methicillin-resistant Staphylococcus aureus ATCC BAA-44 after 6 to 8 hrs by bacterial proliferation assay; assay type: functional, organism-based; conditions: Staphylococcus aureus, ATCC BAA-44
Klebsiella pneumoniae = test: Antibacterial activity against Klebsiella pneumoniae ATCC 13883 after 6 to 8 hrs by bacterial proliferation assay; assay type: functional, organism-based
Outline: (§2)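 Bacterial growth inhibition in liquid culture. The highest concentration tested was 100 µM. The mean was back-calculated from the average log value. Values above the top concentration were set 0.1 log unit higher.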

Acinetobacter baumannii = test: Antibacterial activity against Acinetobacter baumannii ATCC 19606 after 24 hrs by bacterial proliferation assay; assay type: functional, organism-based; conditions: ATCC 19606 = CIP 70.34 = JCM 6841, 24 h; outline: as §2
Pseudomonas aeruginosa = test: Antibacterial activity against Pseudomonas aeruginosa ATCC 10145 after 24 hrs by bacterial proliferation assay; assay type: functional, organism-based; conditions: ATCC 10145, 24 h; outline: as §2
Enterobacter cloacae = test: Antibacterial activity against Enterobacter cloacae subsp. cloacae ATCC 13047 after 24 hrs by bacterial proliferation assay; assay type: functional, organism-based; conditions: subsp. cloacae ATCC 13047, 24 h; outline: as §2
HSP60/HSP10 = HSP60/HSP10 (Homo sapiens, UniProt P10809); test: Inhibition of human N-terminal octa-His-tagged HSP60 expressed in Escherichia coli Rosetta(DE3) pLysS/human HSP10 expressed in Escherichia coli Rosetta(DE3) assessed as reduction in HSP60/HSP10-mediated denatured MDH refolding after 40 to 60 mins by spectrometric analysis
Sequence of HSP60/HSP10 (P10809 whole entry): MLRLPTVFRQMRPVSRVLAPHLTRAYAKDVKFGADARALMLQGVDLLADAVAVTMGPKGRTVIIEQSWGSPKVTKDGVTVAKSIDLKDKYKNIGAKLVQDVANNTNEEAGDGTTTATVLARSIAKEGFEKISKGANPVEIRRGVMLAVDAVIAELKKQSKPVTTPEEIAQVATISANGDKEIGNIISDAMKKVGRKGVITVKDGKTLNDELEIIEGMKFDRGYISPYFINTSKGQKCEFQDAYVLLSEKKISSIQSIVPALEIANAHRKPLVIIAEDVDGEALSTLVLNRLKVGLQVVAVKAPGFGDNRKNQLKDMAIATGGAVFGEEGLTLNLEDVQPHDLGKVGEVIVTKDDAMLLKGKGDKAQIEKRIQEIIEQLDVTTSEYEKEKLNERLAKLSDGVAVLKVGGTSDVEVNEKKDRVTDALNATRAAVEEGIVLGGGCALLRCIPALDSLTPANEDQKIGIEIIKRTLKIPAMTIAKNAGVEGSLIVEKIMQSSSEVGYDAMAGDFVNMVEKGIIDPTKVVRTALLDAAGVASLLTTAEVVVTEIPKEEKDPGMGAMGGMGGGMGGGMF
Sequence of HSP60/HSP10 (P61604 whole entry, further chain): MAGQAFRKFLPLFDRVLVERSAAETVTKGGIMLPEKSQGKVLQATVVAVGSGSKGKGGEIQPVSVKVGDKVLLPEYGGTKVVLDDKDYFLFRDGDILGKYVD
Outline: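 Human HSP60/10 refolding of denatured MDH, run the same way as the GroEL/ES-dMDH assay. A binary complex of chaperonin and denatured MDH is formed, and refolding is started with ATP and HSP10. MDH activity is the read-out. DMSO is the negative control. IC50 values from replicate curves are log-averaged after ROUT outlier screening.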

[7] = Cytotoxicity against human THLE3 cells assessed as reduction in cell viability after 48 hrs by Alamar Blue reporter assay; conditions: 48 h
HEK293 = test: Cytotoxicity against HEK293 cells assessed as reduction in cell viability after 48 hrs by Alamar Blue reporter assay; conditions: human, hek293, 48 h
Staphylococcus aureus [8] = test: Antibiofilm activity against Staphylococcus aureus Rosenbach ATCC 25923 after 24 hrs by crystal-violet based UV-Vis spectroscopy; assay type: functional, organism-based; conditions: Rosenbach ATCC 25923, 24 h
Outline: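 ATCC 25923 colony grown overnight in TSB at 37°C with shaking, precultured 1 h in TSB + 0.5% glucose, then diluted to OD600 0.01. Incubated stagnant at 37°C for 24 h with compound (100 µM–46 nM, 3-fold, DMSO), alongside bacteria-free baseline plates. Wells washed, crystal violet stained 15 min, developed in MeOH:AcOH:H2O, A595.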

Staphylococcus aureus [9] = test: Bactericidal activity against Staphylococcus aureus Rosenbach ATCC 25923 in biofilms preincubated for 24 hrs followed by compound wash out and measured after 24 hrs; assay type: functional, organism-based
Outline: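 ATCC 25923 preculture (TSB + 0.5% glucose, OD600 0.01) grown stagnant 24 h at 37°C to form biofilm, without compound. Wells washed 3× with PBS, then fresh TSB added with compound (100 µM–46 nM, 3-fold, DMSO) for 24 h at 37°C. Washed again, then recovered in fresh TSB 24 h at 37°C.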

Staphylococcus aureus [10] = test: Bactericidal activity against planktonic growth of Staphylococcus aureus Rosenbach ATCC 25923 preincubated for 24 hrs followed by compound wash out and measured after 24 hrs; assay type: functional, organism-based

Compound	IC50 (E. coli GroEL/ES [1])	IC50 (E. coli GroEL/ES [2])	EC50 (Staphylococcus aureus [3])	IC50 [4]	IC50 [5]	EC50 (Enterococcus faecium)	EC50 (Staphylococcus aureus [6])	EC50 (Klebsiella pneumoniae)	EC50 (Acinetobacter baumannii)	EC50 (Pseudomonas aeruginosa)	EC50 (Enterobacter cloacae)	IC50 (HSP60/HSP10)	CC50 [7]	CC50 (HEK293)	EC50 (Staphylococcus aureus [8])	EC50 (Staphylococcus aureus [9])	EC50 (Staphylococcus aureus [10])
O=C(Nc1ccc(Sc2nc3ccccc3s2)cc1)c1ccccc1	> 100 µM	> 100 µM	> 100 µM	> 100 µM	> 63 µM	> 100 µM	> 100 µM	> 100 µM	> 100 µM	> 100 µM	> 100 µM	> 100 µM	> 100 µM	> 100 µM	–	–	–
CN[C@H](CC(C)C)C(=O)N[C@H]1C(=O)N[C@@H](CC(N)=O)C(=O)N[C@H]2C(=O)N[C@H]3C(=O)N[C@H](C(=O)N[C@H](C(=O)O)c4cc(O)cc(O)c4-c4cc3ccc4O)[C@H](O)c3ccc(c(Cl)c3)Oc3cc2cc(c3O[C@@H]2O[C@H](CO)[C@@H](O)[C@H](O)[C@H]2O[C@H]2C[C@](C)(N)[C@H](O)[C@H](C)O2)Oc2ccc(cc2Cl)[C@H]1O [VANCOMYCIN]	> 100 µM	> 100 µM	0.67 µM	> 100 µM	> 63 µM	0.6 µM	0.52 µM	> 100 µM	> 100 µM	> 100 µM	> 100 µM	> 100 µM	> 100 µM	> 100 µM	0.54 µM	> 100 µM	0.67 µM
COc1c(Br)cc(Br)cc1C(=O)Nc1ccc(Sc2nc3ccccc3s2)c(Cl)c1	> 100 µM	> 100 µM	> 100 µM	> 100 µM	> 63 µM	> 100 µM	> 100 µM	> 100 µM	> 100 µM	> 100 µM	> 100 µM	> 100 µM	> 100 µM	> 100 µM	–	–	–
COc1ccc(Br)cc1C(=O)Nc1ccccc1	> 100 µM	> 100 µM	> 100 µM	> 100 µM	> 63 µM	> 100 µM	> 100 µM	> 100 µM	> 100 µM	> 100 µM	> 100 µM	> 100 µM	> 100 µM	> 100 µM	–	–	–
COc1c(Br)cccc1C(=O)Nc1ccc(Sc2nc3ccccc3s2)c(Cl)c1	> 100 µM	> 100 µM	> 100 µM	> 100 µM	> 63 µM	> 100 µM	> 100 µM	> 100 µM	> 100 µM	> 100 µM	> 100 µM	> 100 µM	> 100 µM	> 100 µM	–	–	–
Cc1cc(C(C#N)c2ccc(Cl)cc2)c(Cl)cc1NC(=O)c1cc(I)cc(I)c1O (configuration not stated) [CLOSANTEL]	2.2 µM	1.5 µM	0.47 µM	> 100 µM	6.1 µM	1.2 µM	0.47 µM	> 100 µM	> 100 µM	> 100 µM	> 100 µM	2.5 µM	52 µM	75 µM	–	–	–
